*1 amine or outer side, *2 acyl side, *3 side chain or, on linkers, in order; H or OH if unused. Where a SMILES comes first, the peptide text is derived from it. Bridges are numbered along the chain shown (N, C = ends). [ ]: non-standard residue; d: D form. The star is where a group is joined. pTerphenylCO(4''-OnC5H11) = CCCCCOc1ccc(-c2ccc(-c3ccc(C(=O)*)cc3)cc2)cc1; Orn(4R-OH,5R-OH) = O=C([C@H](C[C@@H](O)[C@@H](O)N[*:3])N[*:1])[*:2]; hTyr(3S-OH,4S-OH) = N[C@H](C(=O)O)[C@H](O)[C@@H](O)c1ccc(O)cc1; Pro(3S-OH,4S-Me) = C[C@H]1CN[C@H](C(=O)O)[C@H]1O; Hyp = O=C(O)[C@@H]1C[C@@H](O)CN1

Data set [1] is described as follows: Volume of distribution at steady state in human plasma at 100 mg, iv by LC-MS/MS analysis. The data set is classed as ADME, organism-based. Particulars: read-out: Vdss. The essentials:
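Healthy adult men (n = 9), single i.v. infusion of [14C]drug over 100 min at 1 mg/min. 100 mg was planned; the mean dose actually given was 88.3 mg. Heparinized blood drawn from 0 h through day 10 and at 6–8 weeks. Parent drug in plasma measured by validated LC-MS/MS. Noncompartmental analysis, given as mean (%CV).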

Data set [2] deals with Cytochrome P450 2C9 (Homo sapiens, UniProt P11712). In words: Inhibition of human CYP2C9. The data set is classed as ADME.
Data set [3] in a line: Mean residence time in human plasma at 100 mg, iv by LC-MS/MS analysis. The format is ADME, organism-based. In outline:
(§1)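 Nine healthy adult men, single i.v. infusion of [14C]drug over 100 min at 1 mg/min (planned 100 mg; mean delivered 88.3 mg). Heparinized blood taken from predose through day 10 and at follow-up. Parent drug in plasma measured by validated LC-MS/MS. Noncompartmental analysis; values are means (%CV).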

The subject of data set [4] is Plasma. In words: Clearance in human plasma at 100 mg, iv by LC-MS/MS analysis. Particulars: in vivo. The data set is classed as ADME, organism-based. In outline:
as §1

The target of data set [5] is T1, Cytochrome P450 2B6 (Homo sapiens, UniProt P20813).
T1 sequence (P20813 whole entry): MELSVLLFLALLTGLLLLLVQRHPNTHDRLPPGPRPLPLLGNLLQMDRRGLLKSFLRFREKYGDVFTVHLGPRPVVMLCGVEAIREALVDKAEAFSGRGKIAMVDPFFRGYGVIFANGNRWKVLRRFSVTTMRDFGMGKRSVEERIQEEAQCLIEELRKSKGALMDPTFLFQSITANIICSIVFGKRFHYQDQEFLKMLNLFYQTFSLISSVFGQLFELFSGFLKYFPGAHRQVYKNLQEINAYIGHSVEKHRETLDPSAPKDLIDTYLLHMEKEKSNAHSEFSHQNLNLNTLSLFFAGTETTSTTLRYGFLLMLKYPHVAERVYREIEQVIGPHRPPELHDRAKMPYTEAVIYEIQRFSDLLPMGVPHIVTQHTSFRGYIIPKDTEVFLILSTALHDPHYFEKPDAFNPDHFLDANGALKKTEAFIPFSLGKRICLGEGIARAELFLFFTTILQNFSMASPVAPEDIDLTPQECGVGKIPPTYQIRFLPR
Kind of data set: Inhibition of human CYP2B6. The data set is classed as ADME. The essentials: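 Pooled liver microsomes from 53 human donors. Marker reactions: bupropion hydroxylase for CYP2B6. Incubations run in duplicate. IC50 taken from four to six concentrations.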

Data set [6] concerns the target Cytochrome P450 2C19 (Homo sapiens, UniProt P33261). Kind of data set: Inhibition of human CYP2C19. The format is ADME.
The target in data set [7] is T2, Cytochrome P450 1A2 (Homo sapiens, UniProt P05177).
T2 sequence (P05177 whole entry): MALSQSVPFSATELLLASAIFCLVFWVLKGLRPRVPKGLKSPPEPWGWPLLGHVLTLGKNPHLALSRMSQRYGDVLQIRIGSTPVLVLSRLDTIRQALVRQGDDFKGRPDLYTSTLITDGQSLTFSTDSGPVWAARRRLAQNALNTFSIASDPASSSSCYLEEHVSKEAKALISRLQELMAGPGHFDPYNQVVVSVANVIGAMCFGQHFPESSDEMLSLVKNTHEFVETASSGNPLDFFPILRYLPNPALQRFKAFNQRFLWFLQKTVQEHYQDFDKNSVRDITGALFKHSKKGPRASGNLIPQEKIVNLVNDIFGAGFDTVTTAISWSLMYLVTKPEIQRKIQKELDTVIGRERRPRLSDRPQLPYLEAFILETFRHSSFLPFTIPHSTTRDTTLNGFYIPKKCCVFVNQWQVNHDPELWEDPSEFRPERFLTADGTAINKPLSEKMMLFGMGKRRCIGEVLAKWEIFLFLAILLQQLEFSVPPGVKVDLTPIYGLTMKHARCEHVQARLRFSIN
In words: Inhibition of human CYP1A2. The format is ADME.

The target of data set [8] is Cytochrome P450 2D6 (Homo sapiens, UniProt P10635). In words: Inhibition of human CYP2D6. The format is ADME.
Data set [9] can be described thus: Half life in human plasma at 100 mg, iv by LC-MS/MS analysis. The format is ADME, organism-based. In outline: as §1
In data set [10] the target is T3, CYP2C8 (Homo sapiens, UniProt P10632).
T3 sequence (P10632 whole entry): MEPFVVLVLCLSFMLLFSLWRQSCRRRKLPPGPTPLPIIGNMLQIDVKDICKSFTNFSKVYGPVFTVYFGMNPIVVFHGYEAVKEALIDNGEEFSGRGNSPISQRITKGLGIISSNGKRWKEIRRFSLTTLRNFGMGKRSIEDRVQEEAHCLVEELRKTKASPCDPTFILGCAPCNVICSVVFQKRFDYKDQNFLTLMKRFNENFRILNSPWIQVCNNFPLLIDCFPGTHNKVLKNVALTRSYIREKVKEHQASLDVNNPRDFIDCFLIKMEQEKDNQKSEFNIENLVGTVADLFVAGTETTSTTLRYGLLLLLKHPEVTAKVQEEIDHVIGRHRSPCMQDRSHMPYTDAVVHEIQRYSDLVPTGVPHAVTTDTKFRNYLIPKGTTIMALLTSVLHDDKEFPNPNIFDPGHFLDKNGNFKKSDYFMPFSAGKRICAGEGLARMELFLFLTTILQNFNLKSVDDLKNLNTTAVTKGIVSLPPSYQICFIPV
In words: Inhibition of human CYP2C8 at 17.5 uM in presence of rosiglitazone. The data set is classed as ADME. Particulars: probe rosiglitazone. The essentials:
(§2)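 Heterologously expressed human CYP2C8, with rosiglitazone N-desmethylase as the marker reaction. […] Incubations run in duplicate.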

Data set [11] concerns the target T4, Cytochrome P450 2C8 (Homo sapiens, UniProt P10632).
T4 sequence (P10632 whole entry): T3 sequence (P10632 whole entry)
In words: Inhibition of human CYP2C8 using amodiaquine as a substrate. The format is ADME. In outline:
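CYP2C8 measured as amodiaquine N-deethylase in pooled human liver microsomes from 53 donors. Incubations run in duplicate. IC50 fitted from the concentration series.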

Data set [12] is described as follows: Cmax in human plasma at 100 mg, iv by LC-MS/MS analysis. The format is ADME, organism-based. Set-up: dose 100 mg, route intravenous. In outline: as §1
Data set [13] concerns the target T4, Cytochrome P450 2C8. In words: Inhibition of human CYP2C8 using rosiglitazone as a substrate. The data set is classed as ADME. The essentials:
as §2

A short description of data set [14]: Ratio of AUC in blood to plasma for Sprague-Dawley at 5 mg/kg, iv by liquid scintillation counting. The data set is classed as ADME, organism-based. Set-up: dose 5 mg/kg, route intravenous. Particulars: rat, in vivo. The essentials: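 Male Sprague-Dawley rats, single i.v. bolus of [14C]drug. Blood by cardiac puncture from three noncannulated rats killed at each time from 0.25 to 168 h; plasma separated from an aliquot. Radioactivity by liquid scintillation counting. Parameters come from a composite profile of mean values, taking 1 g as equal to 1 ml.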

The target in data set [15] is Cytochrome P450 3A4 (Homo sapiens, UniProt P08684). In words: Inhibition of human CYP3A4. The data set is classed as ADME.
Data set [16] can be described thus: Tmax in human plasma at 100 mg, iv by LC-MS/MS analysis. The format is ADME, organism-based. In outline: as §1

Sequence of Cytochrome P450 2C19 (P33261 whole entry): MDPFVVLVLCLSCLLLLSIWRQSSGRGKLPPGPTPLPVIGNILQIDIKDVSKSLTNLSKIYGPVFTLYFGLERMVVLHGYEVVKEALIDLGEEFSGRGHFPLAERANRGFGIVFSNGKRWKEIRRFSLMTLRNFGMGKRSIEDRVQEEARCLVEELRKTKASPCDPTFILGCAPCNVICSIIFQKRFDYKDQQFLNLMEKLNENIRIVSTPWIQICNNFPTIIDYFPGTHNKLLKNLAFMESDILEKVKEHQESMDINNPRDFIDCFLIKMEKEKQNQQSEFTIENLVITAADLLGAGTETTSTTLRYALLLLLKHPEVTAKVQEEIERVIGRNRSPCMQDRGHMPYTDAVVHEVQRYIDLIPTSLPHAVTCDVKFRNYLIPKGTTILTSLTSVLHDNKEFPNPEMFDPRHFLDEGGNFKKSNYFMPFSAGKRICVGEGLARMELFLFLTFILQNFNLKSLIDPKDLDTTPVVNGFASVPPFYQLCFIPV
Sequence of Cytochrome P450 3A4 (P08684 whole entry): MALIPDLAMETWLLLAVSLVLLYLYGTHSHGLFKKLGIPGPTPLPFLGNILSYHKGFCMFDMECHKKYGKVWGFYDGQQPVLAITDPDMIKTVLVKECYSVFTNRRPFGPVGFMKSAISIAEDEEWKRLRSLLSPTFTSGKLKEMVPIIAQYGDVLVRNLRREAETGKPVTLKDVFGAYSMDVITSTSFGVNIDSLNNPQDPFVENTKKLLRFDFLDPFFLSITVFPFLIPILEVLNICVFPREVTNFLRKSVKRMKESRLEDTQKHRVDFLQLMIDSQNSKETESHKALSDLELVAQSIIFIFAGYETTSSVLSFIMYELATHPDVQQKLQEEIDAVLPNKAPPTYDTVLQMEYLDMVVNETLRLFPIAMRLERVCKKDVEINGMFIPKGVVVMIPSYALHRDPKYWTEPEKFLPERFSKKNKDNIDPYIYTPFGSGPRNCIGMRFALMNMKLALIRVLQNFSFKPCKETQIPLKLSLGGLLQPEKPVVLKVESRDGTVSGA
Sequence of Cytochrome P450 2C9 (P11712 whole entry): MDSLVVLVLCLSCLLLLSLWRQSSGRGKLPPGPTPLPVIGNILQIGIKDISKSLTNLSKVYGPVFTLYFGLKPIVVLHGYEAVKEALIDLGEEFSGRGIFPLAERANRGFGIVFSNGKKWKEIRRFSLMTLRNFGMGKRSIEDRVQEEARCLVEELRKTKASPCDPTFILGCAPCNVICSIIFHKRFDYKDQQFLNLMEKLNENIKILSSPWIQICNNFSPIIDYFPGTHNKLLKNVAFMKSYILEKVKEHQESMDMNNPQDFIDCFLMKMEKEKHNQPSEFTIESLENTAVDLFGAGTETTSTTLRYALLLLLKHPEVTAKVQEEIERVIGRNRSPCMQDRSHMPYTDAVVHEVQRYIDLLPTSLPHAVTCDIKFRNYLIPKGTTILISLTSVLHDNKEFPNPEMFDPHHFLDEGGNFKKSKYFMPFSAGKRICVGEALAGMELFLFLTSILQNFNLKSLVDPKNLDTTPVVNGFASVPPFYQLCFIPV
Sequence of Cytochrome P450 2D6 (P10635 whole entry): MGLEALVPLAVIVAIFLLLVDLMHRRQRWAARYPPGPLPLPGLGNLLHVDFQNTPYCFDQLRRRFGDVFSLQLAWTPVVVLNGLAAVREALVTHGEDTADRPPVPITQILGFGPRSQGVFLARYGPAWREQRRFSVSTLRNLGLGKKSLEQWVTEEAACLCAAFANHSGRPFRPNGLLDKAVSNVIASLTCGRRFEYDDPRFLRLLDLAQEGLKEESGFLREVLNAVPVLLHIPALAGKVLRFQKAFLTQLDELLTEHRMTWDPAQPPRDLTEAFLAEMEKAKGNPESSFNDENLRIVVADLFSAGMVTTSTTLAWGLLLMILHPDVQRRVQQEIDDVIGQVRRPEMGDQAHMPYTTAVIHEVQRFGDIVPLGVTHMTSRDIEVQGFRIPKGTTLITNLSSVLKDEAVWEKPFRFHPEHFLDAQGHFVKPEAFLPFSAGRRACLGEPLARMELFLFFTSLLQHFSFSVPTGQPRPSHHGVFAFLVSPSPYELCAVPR

With `CCCCCOc1ccc(-c2ccc(-c3ccc(C(=O)N[C@H]4C[C@@H](O)[C@@H](O)NC(=O)[C@@H]5[C@@H](O)[C@@H](C)CN5C(=O)[C@H]([C@@H](C)O)NC(=O)[C@H]([C@H](O)[C@@H](O)c5ccc(O)cc5)NC(=O)[C@@H]5C[C@@H](O)CN5C(=O)[C@H]([C@@H](C)O)NC4=O)cc3)cc2)cc1` [ANIDULAFUNGIN] ({pTerphenylCO(4''-OnC5H11)}-[Orn(4R-OH,5R-OH)]T[Hyp][hTyr(3S-OH,4S-OH)]T[Pro(3S-OH,4S-Me)]; lactam 1-C), the Vd in [1] was found to be 32.6 L. In addition, the concentration for half-maximal inhibition (IC50) (as a rule, the concentration that gives 50% inhibition) was over 17.5 µM in data set [2]; over 17.5 µM in data set [5]; over 17.5 µM in [6]; over 17.5 µM in data set [7]; over 17.5 µM in data set [8]; 12 µM in [11]. In addition, the concentration for half-maximal inhibition (IC50) in data set [13] and in [15] was over 17.5 µM each time. Also, the mean residence time MRT (commonly a mean duration of stay, worked out from the concentration-time curve) in [3] was 35.6 h. The molecule also yielded a CL in [4] of 0.913 L/h. The half-life (in general, how long it takes for the measured level to halve) in data set [9] was 27.7 h. Further, in data set [10], the inhibition (commonly the percentage by which the read-out fell short of the control) at 17.5 µM was determined as 34.3%. Further, the Cmax (usually the peak of the concentration-time curve) in [12] came to 3630 ng/mL. For the same molecule, the Ratio in [14] is 1.5. In data set [16], the time to peak (Tmax) (as a rule, the time from dosing to the highest level) came to 1.78 h.

For the origin of these results see ChEMBL document CHEMBL1629624, “In vitro and in vivo studies to characterize the clearance mechanism and potential cytochrome P450 interactions of anidulafungin” (Antimicrob Agents Chemother, 2009).
